From ChEMBL document CHEMBL1155442, “Click chemistry approach to new N-substituted aminocyclitols as potential pharmacological chaperones for Gaucher disease” (J Med Chem, 2010)
Active and inactive are the calls of the source. The rule behind the calls is not given here.

Experiments:
[1] = Cytotoxicity against human fibroblast at 300 uM after 24 hrs by MTT assay; type: cell-based
[2] = biological target: T1, Lysosomal acid glucosylceramidase (Homo sapiens) (UniProt P04062); assay: Inhibition of beta-glucocerebrosidase in human fibroblast at 50 uM after 24 hrs by fluorescence assay
T1 sequence (whole entry): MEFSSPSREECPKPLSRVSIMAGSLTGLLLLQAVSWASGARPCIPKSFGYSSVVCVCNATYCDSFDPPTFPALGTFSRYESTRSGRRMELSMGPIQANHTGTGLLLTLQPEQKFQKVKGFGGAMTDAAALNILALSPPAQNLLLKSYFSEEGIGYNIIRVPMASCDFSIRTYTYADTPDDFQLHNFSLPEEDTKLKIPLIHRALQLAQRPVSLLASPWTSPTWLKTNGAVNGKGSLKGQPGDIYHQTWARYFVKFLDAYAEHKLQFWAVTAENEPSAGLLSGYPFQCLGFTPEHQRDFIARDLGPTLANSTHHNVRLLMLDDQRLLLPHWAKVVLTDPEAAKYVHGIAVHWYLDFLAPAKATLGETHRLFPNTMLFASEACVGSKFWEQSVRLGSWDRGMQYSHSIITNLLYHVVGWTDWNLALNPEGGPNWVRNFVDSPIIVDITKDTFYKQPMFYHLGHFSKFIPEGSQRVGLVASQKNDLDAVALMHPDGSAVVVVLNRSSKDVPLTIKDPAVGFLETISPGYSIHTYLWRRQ
Summary of the method: (§1)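 Wild-type human fibroblasts exposed to compound for 24 h (10, 20 or 50 μM, as listed) with 5 mM substrate. Cellular GCase activity then measured.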

Prunus dulcis = assay: Inhibition of sweet almond beta-glucosidase at 0.1 mM
Saccharomyces cerevisiae = assay: Inhibition of yeast alpha-glucosidase at 0.1 mM
Oryza sativa [3] = assay: Inhibition of rice alpha-glucosidase at 0.1 mM
Oryza sativa [4] = assay: Inhibition of rice alpha-galactosidase at 0.1 mM
[5] = biological target: T2, Beta-galactosidase (Bos taurus) (UniProt Q58D55); assay: Inhibition of bovine liver beta-galactosidase at 0.1 mM
T2 sequence (whole entry): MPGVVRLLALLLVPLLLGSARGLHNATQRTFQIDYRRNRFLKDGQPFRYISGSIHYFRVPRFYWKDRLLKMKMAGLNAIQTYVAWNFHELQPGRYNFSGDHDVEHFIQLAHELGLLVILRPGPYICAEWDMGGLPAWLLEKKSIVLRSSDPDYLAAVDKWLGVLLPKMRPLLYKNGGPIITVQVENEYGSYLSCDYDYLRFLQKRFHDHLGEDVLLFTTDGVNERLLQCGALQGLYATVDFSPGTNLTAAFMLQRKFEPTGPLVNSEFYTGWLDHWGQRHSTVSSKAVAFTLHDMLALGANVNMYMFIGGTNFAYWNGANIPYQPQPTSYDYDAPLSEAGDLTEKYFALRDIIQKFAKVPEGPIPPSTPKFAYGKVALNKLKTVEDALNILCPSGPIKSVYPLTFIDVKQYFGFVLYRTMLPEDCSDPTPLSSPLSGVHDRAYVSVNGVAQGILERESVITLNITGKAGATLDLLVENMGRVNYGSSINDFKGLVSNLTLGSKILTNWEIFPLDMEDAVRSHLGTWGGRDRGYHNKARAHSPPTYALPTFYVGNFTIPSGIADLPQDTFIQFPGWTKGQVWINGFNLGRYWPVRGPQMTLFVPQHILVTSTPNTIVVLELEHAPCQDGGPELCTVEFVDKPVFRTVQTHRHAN

[6] = Dissociation constant, pKa of the compound; type: physicochemical
[7] = biological target: T3, Lysosomal acid glucosylceramidase (Homo sapiens, UniProt P04062); assay: Inhibition of recombinant beta-glucocerebrosidase after 10 mins by fluorimetry
T3 sequence (P04062 whole entry): T1 sequence (whole entry)
Summary of the method: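 Imiglucerase (0.1 mg/mL stock) in McIlvaine buffer, pH 5.2 or 7.4, with 0.2% sodium taurocholate and 0.1% Triton X-100. Preincubated 30 min at 37 °C with or without inhibitor. Then 4 mM 4-methylumbelliferyl-β-D-glucopyranoside added for 10 min at 37 °C. Stopped with glycine/NaOH pH 10.6; 4-MU read at ex 355/em 460 nm. IC50 from % activity vs log[I], at least five concentrations.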

[8] = biological target: T3, Lysosomal acid glucosylceramidase; assay: Inhibition of recombinant beta-glucocerebrosidase at pH 7.4 after 10 mins by fluorimetry
[9] = biological target: T3, Lysosomal acid glucosylceramidase; assay: Inhibition of recombinant beta-glucocerebrosidase at pH 5.2 after 10 mins by fluorimetry
[10] = test system: Glucosylceramide synthase (Homo sapiens); assay: Inhibition of glucosylceramide synthase in human A549 cells at 250 uM after 35 mins by fluorescence-coupled HPLC analysis
[11] = biological target: T3, Lysosomal acid glucosylceramidase; assay: Competitive inhibition of beta-glucocerebrosidase at pH 5.2 by Lineweaver-Burke plot analysis
[12] = biological target: T1, Lysosomal acid glucosylceramidase (Homo sapiens); assay: Binding affinity to recombinant beta-glucocerebrosidase assessed as enzymatic activity at 50 uM after 20 mins by thermal stabilization assay relative to control
[13] = biological target: T1, Lysosomal acid glucosylceramidase (Homo sapiens); assay: Binding affinity to recombinant beta-glucocerebrosidase assessed as enzymatic activity at 50 uM after 40 mins by thermal stabilization assay relative to control
[14] = biological target: T1, Lysosomal acid glucosylceramidase (Homo sapiens); assay: Binding affinity to recombinant beta-glucocerebrosidase assessed as enzymatic activity at 50 uM after 60 mins by thermal stabilization assay relative to control
[15] = biological target: T1, Lysosomal acid glucosylceramidase (Homo sapiens); assay: Binding affinity to recombinant beta-glucocerebrosidase assessed as enzymatic activity at 100 uM after 20 mins by thermal stabilization assay relative to control
[16] = biological target: T1, Lysosomal acid glucosylceramidase (Homo sapiens); assay: Binding affinity to recombinant beta-glucocerebrosidase assessed as enzymatic activity at 100 uM after 40 mins by thermal stabilization assay relative to control
[17] = biological target: T1, Lysosomal acid glucosylceramidase (Homo sapiens); assay: Binding affinity to recombinant beta-glucocerebrosidase assessed as enzymatic activity at 100 uM after 60 mins by thermal stabilization assay relative to control
[18] = biological target: T1, Lysosomal acid glucosylceramidase (Homo sapiens); assay: Binding affinity to recombinant beta-glucocerebrosidase assessed as enzymatic activity at 150 uM after 20 mins by thermal stabilization assay relative to control
[19] = biological target: T1, Lysosomal acid glucosylceramidase (Homo sapiens); assay: Binding affinity to recombinant beta-glucocerebrosidase assessed as enzymatic activity at 150 uM after 40 mins by thermal stabilization assay relative to control
[20] = biological target: T1, Lysosomal acid glucosylceramidase (Homo sapiens); assay: Binding affinity to recombinant beta-glucocerebrosidase assessed as enzymatic activity at 150 uM after 60 mins by thermal stabilization assay relative to control
[21] = biological target: T1, Lysosomal acid glucosylceramidase (Homo sapiens); assay: Binding affinity to recombinant beta-glucocerebrosidase assessed as enzymatic activity at 10 uM after 20 mins by thermal stabilization assay relative to control
Summary of the method: (§2)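 Recombinant GCase (imiglucerase, 2 mg/mL aliquots) held at pH 7.4 and 48 °C with 0 (control) or 10–150 μM compound. At 20, 40 or 60 min, acetate-phosphate buffer (pH 5.0) and 4 mM 4-methylumbelliferyl β-D-glucoside in McIlvaine pH 5.2 added. Incubated 10 min at 37 °C with 0.1% Triton X-100 and 0.2% taurodeoxycholic acid. Stopped with glycine pH 10.6; 4-MU fluorescence read. Activity expressed relative to enzyme at 37 °C.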

[22] = biological target: T1, Lysosomal acid glucosylceramidase (Homo sapiens); assay: Binding affinity to recombinant beta-glucocerebrosidase assessed as enzymatic activity at 10 uM after 40 mins by thermal stabilization assay relative to control; summary of the method: as §2
[23] = biological target: T1, Lysosomal acid glucosylceramidase (Homo sapiens); assay: Binding affinity to recombinant beta-glucocerebrosidase assessed as enzymatic activity at 10 uM after 60 mins by thermal stabilization assay relative to control; summary of the method: as §2
[24] = biological target: T1, Lysosomal acid glucosylceramidase (Homo sapiens); assay: Binding affinity to recombinant beta-glucocerebrosidase assessed as enzymatic activity at 25 uM after 20 mins by thermal stabilization assay relative to control; summary of the method: as §2
[25] = biological target: T1, Lysosomal acid glucosylceramidase (Homo sapiens); assay: Binding affinity to recombinant beta-glucocerebrosidase assessed as enzymatic activity at 25 uM after 40 mins by thermal stabilization assay relative to control; summary of the method: as §2
[26] = biological target: T1, Lysosomal acid glucosylceramidase (Homo sapiens); assay: Binding affinity to recombinant beta-glucocerebrosidase assessed as enzymatic activity at 25 uM after 60 mins by thermal stabilization assay relative to control; summary of the method: as §2
[27] = Cytotoxicity against human fibroblast after 24 hrs by MTT assay; type: cell-based; settings: human fibroblasts
[28] = Selectivity index, ratio of CC50 for human fibroblast to Ki for beta-glucocerebrosidase
[29] = biological target: T1, Lysosomal acid glucosylceramidase (Homo sapiens); assay: Inhibition of beta-glucocerebrosidase in human fibroblast at 20 uM after 24 hrs by fluorescence assay; summary of the method: as §1
[30] = biological target: T1, Lysosomal acid glucosylceramidase (Homo sapiens); assay: Inhibition of beta-glucocerebrosidase in human fibroblast at 10 uM after 24 hrs by fluorescence assay; summary of the method: as §1
[31] = biological target: T1, Lysosomal acid glucosylceramidase (Homo sapiens); settings: 0.1 to 0.25 uM

inhibition [2]	inhibition (Prunus dulcis)	inhibition (Saccharomyces cerevisiae)	inhibition (Oryza sativa [3])	inhibition (Oryza sativa [4])	inhibition [5]	pKa [6]	IC50 [7]	IC50 [8]	IC50 [9]	Ki [11]	fold change (FC) [12]	fold change (FC) [13]	fold change (FC) [14]	fold change (FC) [15]	fold change (FC) [16]	fold change (FC) [17]	fold change (FC) [18]	fold change (FC) [19]	Structure (SMILES)	Activity [1]	further results
< 5%	inactive	inactive	inactive	inactive	inactive	10.4	257 µM	44.6 µM	257 µM	–	–	–	–	–	–	–	–	–	CCCCCCn1cc(CCCN[C@H]2[C@H](O)[C@@H](O)[C@H](O)[C@@H](O)[C@@H]2O)nn1	Non-toxic	inhibition [10]: 30%
50%	inactive	inactive	inactive	inactive	inactive	9.1	25.7 µM	4.9 µM	25.4 µM	20.2 µM	2.43	5.98	9.63	2.55	6.7	11.6	2.5	4.79	CCCCCCCCCCCn1cc(CCN[C@H]2[C@H](O)[C@@H](O)[C@H](O)[C@@H](O)[C@@H]2O)nn1	Non-toxic	fold change (FC) [20]: 5.3; inhibition [10]: 30%
90%	inactive	inactive	inactive	inactive	inactive	7.1	0.0933 µM	0.09 µM	0.1 µM	0.09 µM	2.7	8.33	17.2	2.91	8.88	20.9	3.24	10.5	CCCCCCCCCCn1cc(CN[C@H]2[C@H](O)[C@@H](O)[C@H](O)[C@@H](O)[C@@H]2O)nn1	Non-toxic	fold change (FC) [20]: 25.9; fold change (FC) [21]: 1.55; fold change (FC) [22]: 3.56; fold change (FC) [23]: 4.19; fold change (FC) [24]: 2.21; fold change (FC) [25]: 5.95; fold change (FC) [26]: 10.2; Selectivity Index [28]: >=3300; inhibition [29]: 71%; inhibition [30]: 58%; inhibition [31]: Active

Structure (SMILES)	inhibition [2]	inhibition (Prunus dulcis)	inhibition (Saccharomyces cerevisiae)	inhibition (Oryza sativa [3])	inhibition (Oryza sativa [4])	inhibition [5]	pKa [6]	IC50 [7]	IC50 [8]	IC50 [9]	Ki [11]	fold change (FC) [12]	fold change (FC) [13]	fold change (FC) [14]	fold change (FC) [15]	fold change (FC) [16]	fold change (FC) [17]	fold change (FC) [18]	fold change (FC) [19]	Activity [1]	further results
CCCCCCCCCCCCn1cc(CN[C@H]2[C@H](O)[C@@H](O)[C@H](O)[C@@H](O)[C@@H]2O)nn1	Toxic	inactive	inactive	inactive	inactive	inactive	7.1	0.0302 µM	0.06 µM	0.03 µM	0.06 µM	3.11	10.9	24.9	3.41	12.8	28.7	3.21	11.5	–	fold change (FC) [20]: 26.2; fold change (FC) [21]: 2.65; fold change (FC) [22]: 8.48; fold change (FC) [23]: 18.7; fold change (FC) [24]: 2.97; fold change (FC) [25]: 9.42; fold change (FC) [26]: 23.2; CC50 at 24 h [27]: 55 µM; Selectivity Index [28]: 916; inhibition [29]: 90%; inhibition [30]: 87%
